How the values were obtained:
[1] = target: T1, Cannabinoid receptor 2 (Homo sapiens, UniProt P34972); experiment: Agonist activity at cloned human CB2 receptor in Sf9 cells assessed by [35S]GTPgammaS binding assay relative to delta9-THC; format: functional
[2] = target: T1, Cannabinoid receptor 2; experiment: Displacement of [3H]CP-55940 from human CB2 receptor
[3] = target: T1, Cannabinoid receptor 2; experiment: Agonist activity at cloned human CB2 receptor in Sf9 cells assessed as stimulation of [35S]GTPgammaS binding assay; format: functional
Method in brief: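 Sf9 membranes carrying cloned human CB2, in 50 mM Hepes, 20 mM NaOH, 100 mM NaCl, 1 mM EDTA, 5 mM MgCl2, 0.1% BSA plus GDP, pH 7.4. 10-point dose–response with [35S]GTPγS (~130,000 dpm/well), 1 h, room temperature. Filtered and washed (Tris/MgCl2/NaCl pH 7.4, 4 °C), then scintillation counted.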

[4] = target: Cannabinoid receptor 1 (Homo sapiens, UniProt P21554); experiment: Displacement of [3H]CP-55940 from human CB1 receptor
Sequence of Cannabinoid receptor 1 (P21554 whole entry): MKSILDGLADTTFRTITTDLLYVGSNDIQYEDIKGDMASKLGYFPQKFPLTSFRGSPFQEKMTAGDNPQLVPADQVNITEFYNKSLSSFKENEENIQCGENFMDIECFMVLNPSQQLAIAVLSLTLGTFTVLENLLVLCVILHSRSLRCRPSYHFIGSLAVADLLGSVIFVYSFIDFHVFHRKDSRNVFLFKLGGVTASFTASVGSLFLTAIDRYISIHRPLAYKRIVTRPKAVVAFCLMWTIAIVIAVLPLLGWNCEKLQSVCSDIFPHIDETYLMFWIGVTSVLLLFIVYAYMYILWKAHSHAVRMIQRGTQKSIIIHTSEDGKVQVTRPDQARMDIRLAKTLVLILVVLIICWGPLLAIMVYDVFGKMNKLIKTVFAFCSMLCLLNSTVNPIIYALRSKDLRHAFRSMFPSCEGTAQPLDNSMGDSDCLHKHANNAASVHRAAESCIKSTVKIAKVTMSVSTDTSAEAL

T1 sequence (P34972 whole entry): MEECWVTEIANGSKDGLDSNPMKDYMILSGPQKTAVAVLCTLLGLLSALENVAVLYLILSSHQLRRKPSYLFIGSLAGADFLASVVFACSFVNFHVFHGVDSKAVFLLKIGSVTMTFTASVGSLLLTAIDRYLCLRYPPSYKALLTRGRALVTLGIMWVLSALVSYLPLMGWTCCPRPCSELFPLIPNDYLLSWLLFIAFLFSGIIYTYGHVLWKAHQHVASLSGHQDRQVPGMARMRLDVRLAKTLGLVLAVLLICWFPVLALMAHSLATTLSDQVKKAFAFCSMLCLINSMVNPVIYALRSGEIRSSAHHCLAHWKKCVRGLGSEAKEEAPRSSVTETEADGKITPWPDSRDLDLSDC

Row | Structure (SMILES) | Emax [1] [%] | Ki [2] [nM] | EC50 [3] [nM] | Ki [4] [nM]
1 | CCOc1ccc(Cc2nc3cc(C(=O)N(C)C4CCCCC4)ccc3n2CC2CC2)cc1 | 60 | 11 | 4.2 | > 5000
2 | CCOc1ccc(Cc2nc3cc(C(=O)N(CC)CC)ccc3n2CC2CCOCC2)cc1 | 89 | 3.9 | 1 | 1210
3 | CCOc1ccc(Cc2nc3cc(C(=O)N4CCCCC4)ccc3n2CC2CC2)cc1 | 45 | 6.9 | 3 | > 5000
4 | CCN(CC)C(=O)c1ccc2c(c1)nc(Cc1ccc(O)cc1)n2CCC(C)C | – | 799 | – | > 5000
5 | CCNC(=O)c1ccc2c(c1)nc(Cc1ccc(OCC)cc1)n2CC1CC1 | 53 | 63 | 52 | > 5000
6 | Cc1c(C(=O)c2cccc3ccccc23)c2cccc3c2n1[C@H](CN1CCOCC1)CO3 | 64 | – | – | –
7 | CCOc1ccc(Cc2nc3cc(C(=O)N(CC)CC)ccc3n2Cc2ccncc2)cc1 | 78 | 16 | 5 | > 5000
8 | CCN(CC)C(=O)c1ccc2c(c1)nc(Cc1ccc(OC3CCCC3)cc1)n2CCC(C)C | 83 | 43 | 18 | > 5000
9 | CCOc1ccc(Cc2nc3cc(C(=O)N(CC)CC)ccc3n2Cc2ccco2)cc1 | 78 | 11 | 3.3 | > 5000
10 | CCOc1ccc(Cc2nc3cc(N(C)C(=O)c4cccs4)ccc3n2CC2CC2)cc1 | 51 | 5 | 2.6 | 2480
11 | CCOc1ccc(Cc2nc3cc(C(=O)N(CC)CC)ccc3n2C[C@H]2CCCO2)cc1 | 62 | 23 | 8.3 | > 5000
12 | CCOc1ccc(Cc2nc3cc(C(=O)N(CC)CC)ccc3n2CC2CC2)cc1 | 68 | 4.1 | 2.1 | > 5000
13 | CCOc1ccc(Cc2nc3cc(N(C)C(=O)CC(C)C)ccc3n2CC2CC2)cc1 | 54 | 4 | 2.7 | > 5000
14 | CCN(CC)C(=O)c1ccc2c(c1)nc(Cc1ccc(OC3CCCCC3)cc1)n2CCC(C)C | – | 526 | – | > 5000
15 | CCN(CC)C(=O)c1ccc2c(c1)nc(Cc1ccc(OC(C)C)cc1)n2CCC(C)C | 79 | 4.5 | 2.4 | 4680
16 | CCOc1ccc(Cc2nc3cc(C(N)=O)ccc3n2CC2CC2)cc1 | – | > 5000 | – | > 5000
17 | CCN(CC)C(=O)c1ccc2c(c1)nc(Cc1ccc(Oc3ccccc3)cc1)n2CCC(C)C | 66 | 4.9 | 3.2 | 2400
18 | CCN(CC)C(=O)c1ccc2c(c1)nc(Cc1ccc(OCC3CC3)cc1)n2CCC(C)C | 75 | 53 | 43 | 4190
19 | CCOc1ccc(Cc2nc3cc(N(C)C(=O)N(CC)CC)ccc3n2CC2CC2)cc1 | 48 | 5.9 | 2 | > 5000
20 | CCOc1ccc(C(=O)c2nc3cc(C(=O)N(CC)CC)ccc3n2CCC(C)C)cc1 | 55 | 35 | 25 | > 5000
21 | CCOc1ccc(Cc2nc3cc(C(=O)N(CC)CC)ccc3n2CC2CCCCC2)cc1 | 79 | 3.7 | 0.52 | 110
22 | CCOc1ccc(Cc2nc3cc(C(=O)N(CC)CC)ccc3n2CC2CCC2)cc1 | 64 | 1.6 | 1.3 | 3120
23 | CCN(CC)C(=O)c1ccc2c(c1)nc(Cc1ccc(OC3CCC3)cc1)n2CCC(C)C | 73 | 44 | 24 | > 5000
24 | CCOc1ccc(Cc2nc3cc(C(=O)N(CC)CC)ccc3n2CC2CCCC2)cc1 | 79 | 1 | 0.7 | 491

Row | Structure (SMILES) | Emax [1] [%] | Ki [2] [nM] | EC50 [3] [nM] | Ki [4] [nM]
25 | CCOc1ccc(Cc2nc3cc(NC(C)=O)ccc3n2CC2CC2)cc1 | – | > 5000 | – | > 5000
26 | CCOc1ccc(Cc2nc3cc(C(=O)N(CC)CC)ccc3n2Cc2ccccn2)cc1 | 77 | 39 | 25 | > 5000
27 | CCOc1ccc(Cc2nc3cc(N(C)C(C)=O)ccc3n2CC2CC2)cc1 | – | 1350 | – | > 5000
28 | CCOc1ccc(Cc2nc3cc(N(C)C(=O)N4CCCCC4)ccc3n2CC2CC2)cc1 | 60 | 4 | 3.3 | 3480
29 | CCOc1ccc(Cc2nc3cc(C(=O)N(CC)CC)ccc3n2Cc2ccccc2)cc1 | 88 | 12 | 1.1 | 4770
30 | CCCN(C)C(=O)c1ccc2c(c1)nc(Cc1ccc(OCC)cc1)n2CC1CC1 | 54 | 7.6 | 3.2 | > 5000
31 | CCOc1ccc(Cc2nc3cc(N(C)C(=O)NC(C)C)ccc3n2CC2CC2)cc1 | 51 | 5.7 | 6.4 | > 5000
32 | CCOc1ccc(Cc2nc3cc(C(=O)N4CCCC4)ccc3n2CC2CC2)cc1 | 51 | 14 | 6.2 | > 5000
33 | CCOc1ccc(C(O)c2nc3cc(C(=O)N(CC)CC)ccc3n2CCC(C)C)cc1 (configuration not stated) | 70 | 57 | – | > 5000
34 | CCOc1ccc(Cc2nc3cc(NC)ccc3n2CC2CC2)cc1 | – | 4340 | – | > 5000
35 | CCOc1ccc(Cc2nc3cc(N(C)C(=O)N(C)C)ccc3n2CC2CC2)cc1 | 55 | 41 | 36 | > 5000
36 | CCOc1ccc(Cc2nc3cc(C(=O)N(CC)CC)ccc3n2CC2CCNCC2)cc1 | – | 2920 | – | > 5000
37 | CCOc1ccc(Cc2nc3cc(C(=O)N(CC)CC)ccc3n2CC2CC2)cn1 | – | – | – | > 5000
38 | CCCN(CCC)C(=O)c1ccc2c(c1)nc(Cc1ccc(OCC)cc1)n2CC1CC1 | 67 | 2.8 | 2 | 2610
39 | CCOc1ccc(Cc2nc3cc(C(=O)N(CC)CC)ccc3n2C[C@@H]2CCCO2)cc1 | 76 | 15 | 4.8 | > 5000
40 | CCOc1ccc(Cc2nc3cc(C(=O)N(CC)CC)ccc3n2Cc2cc[n+]([O-])cc2)cc1 | – | 588 | – | > 5000
41 | CCN(CC)C(=O)c1ccc2c(c1)nc(Cc1ccc(OCC(F)(F)F)cc1)n2CCC(C)C | 68 | 57 | 65 | > 5000
42 | CCN(CC)C(=O)c1ccc2c(c1)nc(Cc1ccc(OC(F)(F)F)cc1)n2CCC(C)C | 29 | 25 | 11 | > 5000
43 | CCOc1ccc(Cc2nc3cc(C(=O)N(CC)CC)ccc3n2CCC(C)C)cc1 | 63 | – | – | > 5000
44 | CCN(CC)C(=O)c1ccc2c(c1)nc(Cc1ccc(OC)cc1)n2CCC(C)C | 43 | 17 | 7.3 | > 5000
45 | CCOc1ccc(Cc2nc3cc(C(=O)N(CC)CC)ccc3n2CC2CC2)nc1 | 63 | 27 | 22 | > 5000
46 | CCOc1ccc(Cc2nc3cc(C(=O)N(CC(F)(F)F)CC(F)(F)F)ccc3n2CC2CC2)cc1 | 51 | – | 2 | 4530
47 | CCOc1ccc(Cc2nc3cc(C(=O)N(CC)CC)ccc3n2CC23CC4CC(CC(C4)C2)C3)cc1 | 81 | 2.8 | 1.3 | 406

Reference: ChEMBL document CHEMBL1157439, “Novel benzimidazole derivatives as selective CB2 agonists” (Bioorg Med Chem Lett, 2008)
